Only some compounds are listed: those with a hit (about 2.3% of all), similar ones and a draw of the others.
TRPC6 inhibitor – inhibitors of mouse TRPC6 channel | HEK293-TRPC6, membrane potential dye, ACh-evoked depolarization; stronger effect = lower value | B-score at 10 µM | 310,000 tested, 1.1% active | AID 2553;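 active means B-score under library mean minus 3 SD, initial fluorescence not abnormally high, positive integrated signal ratio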;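 further: B-score derived from integrated fluorescence ratio over the kinetic read; more negative B-score means stronger inhibition of depolarization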
TRPC4 PAM – allosteric potentiators of mouse TRPC4 channel; B-score at 10 µM; HEK293 TRPC4beta/mu-opioid, DAMGO EC20, Fluo-4 Ca2+ flux; stronger effect = higher value; 310,000 tested, 0.42% active; Q9QUQ5;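 active means B-score of calcium response area above 5 SD of library B-scores, with initial fluorescence ratio within 5 SD of library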;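 further: B-score of integrated fluorescence ratio over time as area under calcium response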
Target sequence (Q9QUQ5 whole entry, looked up): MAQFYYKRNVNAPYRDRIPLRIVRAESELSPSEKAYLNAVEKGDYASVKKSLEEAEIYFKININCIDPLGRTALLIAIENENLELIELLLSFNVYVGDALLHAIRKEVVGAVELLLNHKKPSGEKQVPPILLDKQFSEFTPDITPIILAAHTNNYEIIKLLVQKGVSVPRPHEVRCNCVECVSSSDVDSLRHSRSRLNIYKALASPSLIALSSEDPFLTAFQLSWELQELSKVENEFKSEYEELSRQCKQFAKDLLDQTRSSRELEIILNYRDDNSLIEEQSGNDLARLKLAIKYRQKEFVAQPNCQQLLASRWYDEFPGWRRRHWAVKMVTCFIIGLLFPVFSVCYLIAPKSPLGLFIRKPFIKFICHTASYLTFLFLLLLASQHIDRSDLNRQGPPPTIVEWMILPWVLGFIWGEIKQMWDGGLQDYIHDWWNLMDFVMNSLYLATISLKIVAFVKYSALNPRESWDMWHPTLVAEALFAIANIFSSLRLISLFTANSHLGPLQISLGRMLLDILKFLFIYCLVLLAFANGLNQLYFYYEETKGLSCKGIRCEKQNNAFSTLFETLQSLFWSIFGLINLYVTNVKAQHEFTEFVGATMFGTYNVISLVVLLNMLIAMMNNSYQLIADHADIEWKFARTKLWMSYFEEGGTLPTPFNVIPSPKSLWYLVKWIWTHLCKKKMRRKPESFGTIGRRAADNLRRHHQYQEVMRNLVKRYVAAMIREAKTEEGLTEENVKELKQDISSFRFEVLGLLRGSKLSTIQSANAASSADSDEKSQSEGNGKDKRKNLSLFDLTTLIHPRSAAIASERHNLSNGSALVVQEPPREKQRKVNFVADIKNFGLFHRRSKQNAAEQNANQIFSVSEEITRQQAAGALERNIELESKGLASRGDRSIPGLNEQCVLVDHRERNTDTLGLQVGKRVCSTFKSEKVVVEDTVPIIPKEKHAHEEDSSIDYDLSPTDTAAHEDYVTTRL
TRPC6 activator – activators of mouse TRPC6 channel | Q61143 | HEK293-TRPC6 membrane potential dye fluorescence; stronger effect = higher value | B-score at 10 µM | 310,000 tested, 0.13% active | AID 2550;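 active means B-score of the integrated fluorescence ratio above library mean plus 3 SD, and starting fluorescence ratio within library mean plus 5 SD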;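 further: higher score means more depolarization so channel activation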
TRPC4 block – inhibitors of mouse TRPC4 channel | B-score at 10 µM | AID 2247 | HEK293 TRPC4beta/mu-opioid, DAMGO-evoked Fluo4 calcium flux; stronger effect = lower value | 300,000 tested, 0.39% active | Q9QUQ5;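 active means B-score over 3 SD under the library average, no early fluorescence shift, positive overall ratio signal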
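test system = HEK293 cells with stable TRPC4beta plus mu-opioid receptor expression | detection = Fluo4 Ca2+ flux fluorescence | read-out = integrated fluorescence ratio relative to baseline, converted to per-well B score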
TRPC4 agonist – TRPC4 (mouse) channel activation; B-score at 10 µM; AID 2237; 310,000 tested, 0.49% active; HEK293 TRPC4beta/mu-opioid, Fluo4 calcium fluorescence; stronger effect = higher value; Q9QUQ5;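 active means B-score above 5 SD of library B-scores, and initial fluorescence ratio not above library mean plus 5 SD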;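 further: positive B-score marks a calcium rise read as TRPC4 activation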
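Assay system – TRPC4beta and mu-opioid receptor HEK293 stable cells · Measured by – Fluo4 fluorescence, kinetic · Schedule – dye loading 45 min room temperature, 110 s kinetic read · Read-out – B-scored integrated calcium fluorescence ratio · Controls – buffer and maximal DAMGO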
* marks the source's active call; other numbers are inactive results; i = inactive.

SMILES	TRPC6 inhibitor	TRPC4 PAM	TRPC6 activator	TRPC4 block	TRPC4 agonist
CN(C)CCSc1nnc2sc3ccccc3n12	i	11*	i	i	i
CCN1CCN(C(=O)C2CCN(c3nnc(C)c4c(C)n(-c5ccc(C)cc5)nc34)CC2)CC1	i	i	i	-5*	i
COc1ccccc1N1CCN(C(c2ccccn2)c2nnnn2C2CCCCC2)CC1 (stereo unspecified)	i	i	i	i	74*
Cc1cccc(Nc2c3c(nc4ccccc24)CCC3)c1	i	i	i	-6*	i
CCOC(=O)C1(CCOc2ccccc2)CCN(Cc2cccs2)CC1	i	i	i	-5*	i
CC(C)(C)c1cc(CCC(=O)NNC(=S)NC(=O)c2ccccc2)cc(C(C)(C)C)c1O	i	i	i	i	211*
CCN(CC(=O)Nc1c(F)cccc1F)C(=O)Cc1csc(-c2ccccc2)n1	i	i	i	i	i
CCOCCCn1c(=N)c(C(=O)NCc2ccc3c(c2)OCO3)cc2c(=O)n3ccccc3nc21	-5.9*	i	i	i	i
Cc1cc(NC(=O)NC(=O)c2ccccc2F)no1	i	i	i	i	i
CCN1C(=O)CSC1=Nc1ccc(Cl)c(Cl)c1	i	i	i	-6*	i
N=C(N)SCc1cn2ccccc2n1	i	16*	i	i	i
O=C(CSc1nnc(NC(=O)c2c(F)cccc2F)s1)NC1CC1	i	i	i	i	i
O=C(O)c1cnc(-c2ccccc2)nc1Sc1ccc(Cl)cc1Cl	i	i	i	-6*	i
CCOc1ccc(OCC)c(NC(=O)CCNS(=O)(=O)c2cc(Br)cnc2N)c1	i	i	i	i	i
COc1cc(C2c3c(-c4ccccc4)n[nH]c3C(=O)N2c2ccccc2)ccc1O (stereo unspecified)	i	14*	i	i	i
Cc1cccc(OCCCCc2c(C)n[nH]c2C)c1C	i	i	i	-8*	i
COc1ccccc1CC(=O)N1CCN(S(=O)(=O)c2ccccc2)CC1	i	20*	i	i	i
O=C(Nn1c(C2CCCCC2)nc2ccccc2c1=O)c1ccc([N+](=O)[O-])cc1	i	i	i	i	i
Cc1cc(N/N=C/c2ccc(O)cc2)c2cccc(C)c2n1	i	i	i	i	i
Cc1c(C(=O)NC(=S)Nc2ccccc2N2CCCC2)cccc1[N+](=O)[O-]	i	13*	i	i	i
CN(C)CCCN(Cc1cc2cc3c(cc2[nH]c1=O)OCO3)C(=S)NCc1ccco1	i	i	i	-6*	i
COCCn1c(CN2CCN(C(c3ccccc3)c3ccccc3)CC2)nc2c1c(=O)n(C)c(=O)n2C	i	i	i	i	i
CC(NCC(=O)Nc1cc(S(=O)(=O)N2CCOCC2)ccc1Cl)c1ccc(Cl)cc1Cl (stereo unspecified)	i	i	i	i	i
O=C(Nc1ccnn1C1CCN(CCCC2CCCC2)CC1)c1ccccc1Cl	i	i	i	-8*	i
COc1cc(CN2CCCC(C(=O)c3ccccc3SC)C2)cc(OC)c1 (stereo unspecified)	i	i	i	-6*	i
SMILES	TRPC6 inhibitor	TRPC4 PAM	TRPC6 activator	TRPC4 block	TRPC4 agonist
COc1cc(OC)cc(C(=O)NC(=S)NNC(=O)Cc2cccs2)c1	i	i	i	i	147*
O=C(CSc1nnc(NC(=O)c2ccc3c(c2)OCO3)s1)NCc1ccco1	i	11*	i	i	i
Cc1cc(NC(=O)CCC(=O)N(Cc2ccco2)C2(C(=O)NC3CCCC3)CCC(C)CC2)no1 (stereo unspecified)	i	i	i	i	i
CCOC(=O)C1=C(C)NC(=O)CC1c1cc2c(cc1[N+](=O)[O-])OCO2 (stereo unspecified)	i	i	i	-7*	i
O=C(CCN1C(=O)/C(=C/c2ccc3c(c2)OCO3)SC1=S)Nc1cccc(C(=O)O)c1	i	i	i	i	i
COc1cc(/C=C2/SC(=S)N(CCC(=O)Nc3ccccc3)C2=O)cc(OC)c1OC	i	i	i	i	i
COc1ccc(CNC2CCCC2)c(OC)c1OC	i	i	i	i	i
Cc1cc(C)c2sc(N(CCCN(C)C)C(=O)c3ccc(S(=O)(=O)N4CCc5ccccc5C4)cc3)nc2c1	i	i	i	i	i
COc1cccc(CC(=O)NC2CCCN(Cc3ccccc3F)C2)c1 (stereo unspecified)	i	i	i	i	i
O=C1c2ccc(Oc3ccc4c(c3)C(=O)N(CCCO)C4=O)cc2C(=O)N1CCCO	i	i	i	i	71*
CN(CC(=O)Nc1ccc(N2CCOCC2)cc1)C(=O)CCc1cc(C(C)(C)C)c(O)c(C(C)(C)C)c1	i	i	i	i	i
CCC(O)(c1ccc(OC)cc1)C(CN1CCOCC1)c1ccccc1 (stereo unspecified)	i	i	i	-6*	i
CCOP(=O)(OCC)c1nc(-c2cccc3ccccc23)oc1NCc1ccc(OC)cc1	i	13*	i	i	i
CCSc1ccccc1C(=O)NCc1ccc2c(c1)OCO2	i	i	i	i	i
O=C(C1CC1)N1N=C(C2CCCCC2)CC1(O)C(F)(F)F (stereo unspecified)	i	i	i	i	i
Cc1nn(C)cc1S(=O)(=O)N1CCN(c2ccccc2)CC1	i	i	i	i	i
CCCn1cc(C(=O)OCC)c(=O)c2cc(F)c(F)cc21	i	i	i	i	i
C[n+]1c2n(c3ccccc31)N=C(c1ccc(-c3ccccc3)cc1)CS2	i	i	i	i	i
O=C(COc1ccc(Br)cc1CNC1CCCC1)Nc1ccccc1	i	i	i	i	62*
O=c1c2ccc(Cl)cc2nc(-c2cccc(C(F)(F)F)c2)n1O	i	i	i	i	51*
O=C(NCc1ccco1)c1cc2cc3ccc(Cl)cc3nc2o1	i	i	i	i	i
COc1ccc(/C=C\c2cc(OC)c(OC)cc2CC[N+](C)(C)C)cc1OC	-7.7*	i	i	i	i
COc1cccc(CNC(=O)CCC2CCCN(C(=O)Cc3ccccc3F)C2)c1 (stereo unspecified)	i	i	i	i	i
O=C(CN1CCCc2ccccc21)N/N=C/c1c(O)ccc2ccccc12	i	i	i	i	i
CC1CC(C)CN(C(=O)CCCNC(=O)c2ccc(Cl)cc2)C1 (stereo unspecified)	i	i	i	i	i
